Assay results: ChEMBL document CHEMBL4715736, “Identification of anticancer agents based on the thieno[2,3-b]pyridine and 1H-pyrazole molecular scaffolds” (2016)

Assays:
Type in all cases: functional
MOLT-4 = test: Growth inhibition of human MOLT-4 cells assessed as cell growth at 10 uM incubated for 48 hrs by sulforhodamine B assay relative to control; conditions: read-out: Activity
Procedure, shortened: (§1)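 Submitted to the NCI Developmental Therapeutics Program for the NCI60 human tumour cell line panel. First screen at a single 10 µM concentration. Read-out is growth relative to untreated control cells set at 100%.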

HOP-62 = test: Growth inhibition of human HOP-62 cells assessed as cell growth at 10 uM incubated for 48 hrs by sulforhodamine B assay relative to control; conditions: read-out: Activity; procedure, shortened: as §1
NCI-H226 = test: Growth inhibition of human NCI-H226 cells assessed as cell growth at 10 uM incubated for 48 hrs by sulforhodamine B assay relative to control; conditions: read-out: Activity; procedure, shortened: as §1
NCI-H460 [1] = test: Growth inhibition of human NCI-H460 cells assessed as cell growth at 10 uM incubated for 48 hrs by sulforhodamine B assay relative to control; conditions: read-out: Activity; procedure, shortened: as §1
NCI-H522 = test: Growth inhibition of human NCI-H522 cells assessed as cell growth at 10 uM incubated for 48 hrs by sulforhodamine B assay relative to control; conditions: read-out: Activity; procedure, shortened: as §1
HCT-116 = test: Growth inhibition of human HCT-116 cells assessed as cell growth at 10 uM incubated for 48 hrs by sulforhodamine B assay relative to control; conditions: read-out: Activity; procedure, shortened: as §1
HCT-15 = test: Growth inhibition of human HCT-15 cells assessed as cell growth at 10 uM incubated for 48 hrs by sulforhodamine B assay relative to control; conditions: read-out: Activity; procedure, shortened: as §1
HT-29 = test: Growth inhibition of human HT-29 cells assessed as cell growth at 10 uM incubated for 48 hrs by sulforhodamine B assay relative to control; conditions: read-out: Activity; procedure, shortened: as §1
KM12 = test: Growth inhibition of human KM12 cells assessed as cell growth at 10 uM incubated for 48 hrs by sulforhodamine B assay relative to control; conditions: read-out: Activity; procedure, shortened: as §1
SNB-19 = test: Growth inhibition of human SNB-19 cells assessed as cell growth at 10 uM incubated for 48 hrs by sulforhodamine B assay relative to control; conditions: read-out: Activity
Procedure, shortened: (§2)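 Run by the NCI Developmental Therapeutics Program as part of its 60-line human tumour panel. Each compound tested at a single 10 µM dose. Growth expressed as % relative to untreated control cells (100%).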

SNB-75 = test: Growth inhibition of human SNB-75 cells assessed as cell growth at 10 uM incubated for 48 hrs by sulforhodamine B assay relative to control; conditions: read-out: Activity; procedure, shortened: as §2
Malme-3M [2] = test: Growth inhibition of human Malme-3M cells assessed as cell growth at 10 uM incubated for 48 hrs by sulforhodamine B assay relative to control; conditions: read-out: Activity; procedure, shortened: as §1
M14 = test: Growth inhibition of human M14 cells assessed as cell growth at 10 uM incubated for 48 hrs by sulforhodamine B assay relative to control; conditions: read-out: Activity; procedure, shortened: as §1
SK-MEL-2 = test: Growth inhibition of human SK-MEL-2 cells assessed as cell growth at 10 uM incubated for 48 hrs by sulforhodamine B assay relative to control; conditions: read-out: Activity; procedure, shortened: as §2
SK-MEL-5 = test: Growth inhibition of human SK-MEL-5 cells assessed as cell growth at 10 uM incubated for 48 hrs by sulforhodamine B assay relative to control; conditions: read-out: Activity; procedure, shortened: as §2
UACC-257 = test: Growth inhibition of human UACC-257 cells assessed as cell growth at 10 uM incubated for 48 hrs by sulforhodamine B assay relative to control; conditions: read-out: Activity; procedure, shortened: as §2
SK-OV-3 = test: Growth inhibition of human SK-OV-3 cells assessed as cell growth at 10 uM incubated for 48 hrs by sulforhodamine B assay relative to control; conditions: read-out: Activity; procedure, shortened: as §2
786-0 = test: Growth inhibition of human 786-0 cells assessed as cell growth at 10 uM incubated for 48 hrs by sulforhodamine B assay relative to control; conditions: read-out: Activity
Procedure, shortened: (§3)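 NCI Developmental Therapeutics Program NCI60 panel. Compounds that were active in the 10 µM one-dose screen went on to dose–response testing. Growth at each concentration is expressed relative to untreated control (100%). GI50 (concentration giving 50% of maximal inhibition of proliferation) and TGI (concentration giving total growth inhibition) were derived from the curves.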

A498 = test: Growth inhibition of human A498 cells assessed as cell growth at 10 uM incubated for 48 hrs by sulforhodamine B assay relative to control; conditions: read-out: Activity; procedure, shortened: as §3
CAKI-1 = test: Growth inhibition of human CAKI-1 cells assessed as cell growth at 10 uM incubated for 48 hrs by sulforhodamine B assay relative to control; conditions: read-out: Activity; procedure, shortened: as §3
RXF 393 = test: Growth inhibition of human RXF 393 cells assessed as cell growth at 10 uM incubated for 48 hrs by sulforhodamine B assay relative to control; conditions: read-out: Activity; procedure, shortened: as §2
SN12C = test: Growth inhibition of human SN12C cells assessed as cell growth at 10 uM incubated for 48 hrs by sulforhodamine B assay relative to control; conditions: read-out: Activity; procedure, shortened: as §2
TK-10 = test: Growth inhibition of human TK-10 cells assessed as cell growth at 10 uM incubated for 48 hrs by sulforhodamine B assay relative to control; conditions: read-out: Activity; procedure, shortened: as §2
UO-31 = test: Growth inhibition of human UO-31 cells assessed as cell growth at 10 uM incubated for 48 hrs by sulforhodamine B assay relative to control; conditions: read-out: Activity; procedure, shortened: as §2
BT-549 = test: Growth inhibition of human BT-549 cells assessed as cell growth at 10 uM incubated for 48 hrs by sulforhodamine B assay relative to control; conditions: read-out: Activity
Procedure, shortened: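 NCI Developmental Therapeutics Program NCI60 human tumour cell line panel, one-dose primary screen with every compound at 10 µM. Growth is expressed as % of untreated control cells (100%).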

SR = test: Growth inhibition of human SR cells assessed as cell growth at 10 uM incubated for 48 hrs by sulforhodamine B assay relative to control; conditions: read-out: Activity; procedure, shortened: as §2
Malme-3M [3] = test: Growth inhibition of human Malme-3M cells assessed as cell growth at 0.01 uM incubated for 48 hrs by sulforhodamine B assay relative to control; conditions: read-out: Activity
MDA-MB-468 = test: Growth inhibition of human MDA-MB-468 cells assessed as cell growth at 0.01 uM incubated for 48 hrs by sulforhodamine B assay relative to control; conditions: read-out: Activity
NCI-H460 [4] = test: Growth inhibition of human NCI-H460 cells assessed as cell growth at 1 uM incubated for 48 hrs by sulforhodamine B assay relative to control; conditions: read-out: Activity
SF-539 = test: Growth inhibition of human SF-539 cells incubated for 48 hrs by sulforhodamine B assay
Procedure, shortened: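 NCI DTP 60-line human tumour panel. Dose-response curves were run only for ligands active in the initial 10 µM screen. GI50 (concentration giving 50% of maximal inhibition of proliferation) and TGI (concentration giving total growth inhibition) were derived from these curves.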

Row | SMILES | growth at 10 µM (MOLT-4) | growth at 10 µM (HOP-62) | growth at 10 µM (NCI-H226) | growth at 10 µM (NCI-H460 [1]) | growth at 10 µM (NCI-H522) | growth at 10 µM (HCT-116) | growth at 10 µM (HCT-15) | growth at 10 µM (KM12) | growth at 10 µM (SNB-19) | growth at 10 µM (SNB-75) | growth at 10 µM (Malme-3M [2]) | growth at 10 µM (M14) | growth at 10 µM (SK-MEL-5) | growth at 10 µM (UACC-257) | growth at 10 µM (786-0) | growth at 10 µM (A498) | growth at 10 µM (CAKI-1) | growth at 10 µM (RXF 393) | growth at 10 µM (SN12C) | growth at 10 µM (UO-31) | further results
1 | COc1ccc(S(=O)(=O)n2ccc(-c3ccc4c(c3)CCC(C)(C)O4)n2)cc1 | 65.9% | 112% | 71.4% | 75.4% | 55.6% | 68.3% | 97.6% | 81.9% | 87.1% | 84% | 110% | 86.5% | 42.6% | 57.4% | 67.6% | 89.1% | 63.3% | 110% | 97.5% | 78.1% | growth at 10 µM (HT-29): 84.5%; growth at 10 µM (SK-MEL-2): 84.4%; growth at 10 µM (SK-OV-3): 90.4%; growth at 10 µM (TK-10): 68.2%; growth at 10 µM (BT-549): 65.5%
2 | Cc1ccc(S(=O)(=O)n2ccc(-c3ccc(OCCCF)cc3)n2)cc1 | 73.2% | 108% | 77.6% | 89.6% | 69.5% | 86.1% | 93.5% | 95% | 91.7% | 78.3% | 101% | 94.7% | 73.5% | 80% | 89.6% | 77% | 63.8% | 91.8% | 80.2% | 66.4% | growth at 10 µM (SR): 67.4%; growth at 10 µM (HT-29): 86.4%; growth at 10 µM (SK-MEL-2): 87.2%; growth at 10 µM (SK-OV-3): 107%; growth at 10 µM (TK-10): 62.8%; growth at 10 µM (BT-549): 99.9%
3 | O=S(=O)(c1ccc(Br)cc1)n1ccc(-c2ccc(OCCCF)cc2)n1 | 75.8% | 118% | 80.6% | 90.1% | 79.4% | 78.7% | 86.4% | 104% | 95.5% | 84.5% | 89% | 97.1% | 75.4% | 77.9% | 85.3% | 91.1% | 79.3% | 92.7% | 87% | 69.1% | growth at 10 µM (SR): 75.2%; growth at 10 µM (HT-29): 89.4%; growth at 10 µM (SK-MEL-2): 96.4%; growth at 10 µM (SK-OV-3): 106%; growth at 10 µM (TK-10): 70.8%; growth at 10 µM (BT-549): 110%
4 | CCc1cccc(C)c1NC(=O)c1sc2nc3c(cc2c1N)C(=O)CCC3 | 17.9% | 23.3% | 49% | 4% |  | 17% | 16% | 14% | 42% | -2.83% | 48% | 7% | -10% | 49% | 28% | -13% | 38% | 4% | 30% | 29% | growth at 0.01 µM (Malme-3M [3]): 96%; growth at 0.01 µM (MDA-MB-468): 91%; growth at 1 µM (NCI-H460 [4]): 9%; growth at 10 µM (SR): 2.24%; GI50 (SF-539): 320 nM; CC50 (SF-539; read-out: LC50 (the source's name)): > 100000 nM
5 | O=S(=O)(c1ccccc1)n1ccc(-c2ccc3c(c2)CCO3)n1 | 85.6% | 98.8% | 64.6% | 87.3% | 61.7% | 89.1% | 92.8% | 91.9% | 83.4% | 76.2% | 94% | 101% | 70.2% | 79.9% | 90.3% | 71.2% | 75.3% | 82.9% | 67.9% | 51% | growth at 10 µM (SR): 73.3%; growth at 10 µM (HT-29): 92.8%; growth at 10 µM (SK-MEL-2): 86.5%; growth at 10 µM (SK-OV-3): 104%; growth at 10 µM (TK-10): 76.2%; growth at 10 µM (BT-549): 96%
